Measured values reported in ChEMBL document CHEMBL1156002, “Synthesis, Raman, FT-IR, NMR spectroscopic characterization, antimicrobial activity, cytotoxicity and DNA binding of new mixed aza-oxo-thia macrocyclic compounds” (2009).

Legend:
[1] = test system: Debaryomyces hansenii; experiment: Antifungal activity against Debaryomyces hansenii DSM 70238 after 24 hrs by broth micro dilution method; format: functional
Procedure, shortened: (§1)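 Broth microdilution was run in cation-adjusted Mueller Hinton Broth. Compounds were dissolved in DMSO at 2 mg mL^-1 and serially diluted two-fold. Yeast precultures were grown in Malt Extract Broth for 48 h. The final inoculum was about 10⁶ cfu mL^-1, and plates were incubated at 37 °C for 24 h. The MIC was read from this series.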

[2] = test system: Rhodotorula mucilaginosa; experiment: Antifungal activity against Rhodotorula rubra DSM 70403 after 24 hrs by broth micro dilution method; format: functional; procedure, shortened: as §1
[3] = test system: Kluyveromyces marxianus; experiment: Antifungal activity against Kluyveromyces fragilis NRRL 2415 at 100 ug after 72 hrs by agar disk diffusion assay; format: functional, organism-based
Procedure, shortened: (§2)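 Yeasts were pre-grown in Malt Extract Broth for 48 h. Sterile 6 mm discs loaded with compound solutions freshly made in DMSO were placed on inoculated agar and incubated at 25 °C for 72 h. The medium was supplemented with DMSO as a solvent control, and an appropriate reference antifungal disc was added to each plate.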

[4] = test system: Rhodotorula mucilaginosa; experiment: Antifungal activity against Rhodotorula rubra DSM 70403 at 100 ug after 72 hrs by agar disk diffusion assay; format: functional, organism-based; procedure, shortened: as §2
[5] = test system: Kluyveromyces marxianus; experiment: Antifungal activity against Kluyveromyces fragilis NRRL 2415 after 24 hrs by broth micro dilution method; format: functional; procedure, shortened: as §1
[6] = test system: Hanseniaspora guilliermondii; experiment: Antifungal activity against Hanseniaspora guilliermondii DSM 3432 at 100 ug after 72 hrs by agar disk diffusion assay; format: functional, organism-based; procedure, shortened: as §2
[7] = test system: Candida albicans; experiment: Antifungal activity against Candida albicans ATCC 10231 after 24 hrs by broth micro dilution method; format: functional; procedure, shortened: as §1
[8] = test system: Debaryomyces hansenii; experiment: Antifungal activity against Debaryomyces hansenii DSM 70238 at 100 ug after 72 hrs by agar disk diffusion assay; format: functional, organism-based; procedure, shortened: as §2
[9] = test system: Hanseniaspora guilliermondii; experiment: Antifungal activity against Hanseniaspora guilliermondii DSM 3432 after 24 hrs by broth micro dilution method; format: functional; procedure, shortened: as §1
[10] = test system: Candida albicans; experiment: Antifungal activity against Candida albicans ATCC 10231 at 10 ug after 72 hrs by agar disk diffusion assay; format: functional; details: ATCC 10231, 72 h, read-out: IZ
Procedure, shortened: (§3)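 Sterile 6 mm paper discs were loaded with ligand solution freshly prepared in DMSO and placed on inoculated agar. The inoculum came from broth cultures: bacteria in Nutrient Broth at 30 °C for 24 h, yeasts in Malt Extract Broth for 48 h. Plates were incubated at 35 °C for 24 h (bacteria) or 25 °C for 72 h (yeasts). A DMSO solvent control and a reference antibiotic disc were included on each plate.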

[11] = test system: Hanseniaspora guilliermondii; experiment: Antifungal activity against Hanseniaspora guilliermondii DSM 3432 at 10 ug after 72 hrs by agar disk diffusion assay; format: functional; details: DSM 3432, 72 h, read-out: IZ; procedure, shortened: as §3
[12] = test system: Kluyveromyces marxianus; experiment: Antifungal activity against Kluyveromyces fragilis NRRL 2415 at 10 ug after 72 hrs by agar disk diffusion assay; format: functional; details: NRRL 2415, 72 h, read-out: IZ; procedure, shortened: as §3
[13] = test system: Rhodotorula mucilaginosa; experiment: Antifungal activity against Rhodotorula rubra DSM 70403 at 10 ug after 72 hrs by agar disk diffusion assay; format: functional; details: DSM 70403, 72 h, read-out: IZ; procedure, shortened: as §3
[14] = test system: Debaryomyces hansenii; experiment: Antifungal activity against Debaryomyces hansenii DSM 70238 at 10 ug after 72 hrs by agar disk diffusion assay; format: functional; details: DSM 70238, 72 h, read-out: IZ; procedure, shortened: as §3
[15] = test system: Listeria monocytogenes; experiment: Antibacterial activity against Listeria monocytogenes ATCC 15313 at 5 ug after 24 hrs by agar disk diffusion assay; format: functional; details: ATCC 15313, 24 h, read-out: IZ
Procedure, shortened: (§4)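 Disk diffusion with sterile 6 mm discs loaded with DMSO solutions of the test agents and placed on inoculated agar. Bacteria were pre-grown in Nutrient Broth at 30 °C for 24 h, and plates were incubated at 35 °C for 24 h. Each plate carried a reference antibiotic disc matched to the organism, and a DMSO-only solvent control was run.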

[16] = test system: Mycolicibacterium smegmatis; experiment: Antibacterial activity against Mycobacterium smegmatis CCM 2067 at 5 ug after 24 hrs by agar disk diffusion assay; format: functional; details: CCM 2067, 24 h, read-out: IZ; procedure, shortened: as §4
[17] = test system: Staphylococcus aureus; experiment: Antibacterial activity against Staphylococcus aureus ATCC 6538 at 5 ug after 24 hrs by agar disk diffusion assay; format: functional; details: ATCC 6538, 24 h, read-out: IZ; procedure, shortened: as §3
[18] = test system: Proteus vulgaris; experiment: Antibacterial activity against Proteus vulgaris ATCC 8427 at 5 ug after 24 hrs by agar disk diffusion assay; format: functional; details: ATCC 8427, 24 h, read-out: IZ; procedure, shortened: as §4
[19] = test system: Bacillus cereus; experiment: Antibacterial activity against Bacillus cereus ATCC 7064 at 5 ug after 24 hrs by agar disk diffusion assay; format: functional; details: ATCC 7064, 24 h, read-out: IZ; procedure, shortened: as §4
[20] = test system: Micrococcus luteus; experiment: Antibacterial activity against Micrococcus luteus La 2971 at 5 ug after 24 hrs by agar disk diffusion assay; format: functional; details: La 2971, 24 h, read-out: IZ; procedure, shortened: as §4
[21] = test system: Pseudomonas aeruginosa; experiment: Antibacterial activity against Pseudomonas aeruginosa ATCC 27853 at 5 ug after 24 hrs by agar disk diffusion assay; format: functional; details: ATCC 27853, 24 h, read-out: IZ; procedure, shortened: as §4
[22] = test system: Klebsiella pneumoniae; experiment: Antibacterial activity against Klebsiella pneumoniae UC57 at 5 ug after 24 hrs by agar disk diffusion assay; format: functional; details: UC57, 24 h, read-out: IZ; procedure, shortened: as §4
[23] = test system: Escherichia coli; experiment: Antibacterial activity against Escherichia coli ATCC 11230 at 5 ug after 24 hrs by agar disk diffusion assay; format: functional; details: ATCC 11230, 24 h, read-out: IZ; procedure, shortened: as §4
[24] = test system: Hanseniaspora guilliermondii; experiment: Antifungal activity against Hanseniaspora guilliermondii DSM 3432 at 20 ug after 72 hrs by agar disk diffusion assay; format: functional; details: DSM 3432, 72 h, read-out: IZ; procedure, shortened: as §2
[25] = test system: Debaryomyces hansenii; experiment: Antifungal activity against Debaryomyces hansenii DSM 70238 at 20 ug after 72 hrs by agar disk diffusion assay; format: functional; details: DSM 70238, 72 h, read-out: IZ; procedure, shortened: as §2
[26] = test system: Kluyveromyces marxianus; experiment: Antifungal activity against Kluyveromyces fragilis NRRL 2415 at 20 ug after 72 hrs by agar disk diffusion assay; format: functional; details: NRRL 2415, 72 h, read-out: IZ; procedure, shortened: as §2
[27] = test system: Candida albicans; experiment: Antifungal activity against Candida albicans ATCC 10231 at 20 ug after 72 hrs by agar disk diffusion assay; format: functional; details: ATCC 10231, 72 h, read-out: IZ; procedure, shortened: as §2
[28] = test system: Rhodotorula mucilaginosa; experiment: Antifungal activity against Rhodotorula rubra DSM 70403 at 20 ug after 72 hrs by agar disk diffusion assay; format: functional; details: DSM 70403, 72 h, read-out: IZ; procedure, shortened: as §2
[29] = test system: Micrococcus luteus; experiment: Antibacterial activity against Micrococcus luteus La 2971 at 10 ug after 24 hrs by agar disk diffusion assay; format: functional; details: La 2971, 24 h, read-out: IZ; procedure, shortened: as §4
[30] = test system: Bacillus cereus; experiment: Antibacterial activity against Bacillus cereus ATCC 7064 at 10 ug after 24 hrs by agar disk diffusion assay; format: functional; details: ATCC 7064, 24 h, read-out: IZ; procedure, shortened: as §4
[31] = test system: Mycolicibacterium smegmatis; experiment: Antibacterial activity against Mycobacterium smegmatis CCM 2067 at 10 ug after 24 hrs by agar disk diffusion assay; format: functional; details: CCM 2067, 24 h, read-out: IZ; procedure, shortened: as §4
[32] = test system: Staphylococcus aureus; experiment: Antibacterial activity against Staphylococcus aureus ATCC 6538 at 10 ug after 24 hrs by agar disk diffusion assay; format: functional; details: ATCC 6538, 24 h, read-out: IZ; procedure, shortened: as §3
[33] = test system: Listeria monocytogenes; experiment: Antibacterial activity against Listeria monocytogenes ATCC 15313 at 10 ug after 24 hrs by agar disk diffusion assay; format: functional; details: ATCC 15313, 24 h, read-out: IZ; procedure, shortened: as §4
[34] = test system: Proteus vulgaris; experiment: Antibacterial activity against Proteus vulgaris ATCC 8427 at 10 ug after 24 hrs by agar disk diffusion assay; format: functional; details: ATCC 8427, 24 h, read-out: IZ; procedure, shortened: as §4
[35] = test system: Escherichia coli; experiment: Antibacterial activity against Escherichia coli ATCC 11230 at 10 ug after 24 hrs by agar disk diffusion assay; format: functional; details: ATCC 11230, 24 h, read-out: IZ; procedure, shortened: as §4
[36] = test system: Klebsiella pneumoniae; experiment: Antibacterial activity against Klebsiella pneumoniae UC57 at 10 ug after 24 hrs by agar disk diffusion assay; format: functional; details: UC57, 24 h, read-out: IZ; procedure, shortened: as §4
[37] = test system: Pseudomonas aeruginosa; experiment: Antibacterial activity against Pseudomonas aeruginosa ATCC 27853 at 10 ug after 24 hrs by agar disk diffusion assay; format: functional; details: ATCC 27853, 24 h, read-out: IZ; procedure, shortened: as §4

Work on NYSTATIN yielded an MIC [1] of 12.5 µg/mL, an MIC [2] of 6.25 µg/mL and an inhibition zone (IZ) [3] of 20 mm. The inhibition zone (IZ) [4] was 18 mm, the MIC [5] was 6.25 µg/mL and the inhibition zone (IZ) [6] was 21 mm. The MIC [7] was 3.12 µg/mL, the inhibition zone (IZ) [8] was 16 mm and the MIC [9] was 3.12 µg/mL.

With `Clc1ccccc1C(c1ccccc1)(c1ccccc1)n1ccnc1` [CLOTRIMAZOLE] the zone of inhibition at 10 µg/disc [10] was 16 mm, the zone of inhibition at 10 µg/disc [11] was 22 mm and the zone of inhibition at 10 µg/disc [12] was 15 mm. It also gave a zone of inhibition at 10 µg/disc [13] of 18 mm and a zone of inhibition at 10 µg/disc [14] of 18 mm.

With `CC1COc2c(N3CCN(C)CC3)c(F)cc3c(=O)c(C(=O)O)cn1c23` (configuration not stated) [OFLOXACIN] the zone of inhibition at 5 µg/disc [15] was 30 mm, the zone of inhibition at 5 µg/disc [16] was 32 mm and the zone of inhibition at 5 µg/disc [17] was 24 mm. For the same compound, the zone of inhibition at 5 µg/disc [18] was 30 mm, the zone of inhibition at 5 µg/disc [19] was 44 mm and the zone of inhibition at 5 µg/disc [20] was 28 mm. The zone of inhibition at 5 µg/disc [21] was 28 mm, the zone of inhibition at 5 µg/disc [22] was 28 mm and the zone of inhibition at 5 µg/disc [23] was 30 mm.

Compound `CC(=O)N1CCN(c2ccc(OCC3COC(Cn4ccnc4)(c4ccc(Cl)cc4Cl)O3)cc2)CC1` (configuration not stated) [KETOCONAZOLE] has a zone of inhibition at 20 µg/disc [24] of 24 mm, a zone of inhibition at 20 µg/disc [25] of 14 mm and a zone of inhibition at 20 µg/disc [26] of 21 mm. For the same compound, the zone of inhibition at 20 µg/disc [27] was 22 mm and the zone of inhibition at 20 µg/disc [28] was 16 mm.

`CC1(C)S[C@@H]2[C@H](NC(=O)[C@H](N)c3ccccc3)C(=O)N2[C@H]1C(=O)O` [AMPICILLIN] was tested, and the zone of inhibition at 10 µg/disc [29] was 16 mm, the zone of inhibition at 10 µg/disc [30] was 10 mm and the zone of inhibition at 10 µg/disc [31] was 21 mm. It also gave a zone of inhibition at 10 µg/disc [32] of 16 mm, a zone of inhibition at 10 µg/disc [33] of 12 mm and a zone of inhibition at 10 µg/disc [34] of 12 mm. It also gave a zone of inhibition at 10 µg/disc [35] of 12 mm, a zone of inhibition at 10 µg/disc [36] of 14 mm and a zone of inhibition at 10 µg/disc [37] of 32 mm.
